# Measurements pooled from the literature.
# Lines come from different studies, so protocols differ.
# Organism: Human immunodeficiency virus 1
# Effect on: viral replication
Structure (SMILES),test,test system,setting,endpoint,result
COc1ccccc1CN[C@H]1C2CCN(CC2)[C@H]1C(c1ccccc1)c1ccccc1,ELISA,"human PBMC, BAL",7 days,IC50,15.2 µM
O=C(O)c1cc(F)cc(Cn2ccc3ccc(-c4ccc5ccn(Cc6cccc(OC(F)(F)F)c6)c5c4)cc32)c1,inhibitor,IIIB,,IC50,2 µM
OCc1cc(C(O)CNCCCCCCOCCCCc2ccccc2)ccc1O (stereo not drawn),inhibitor,TZM-bl,,EC50,20 µM
O=c1cc(-c2ccc(O)cc2)oc2cc(O)cc(O)c12,inhibitor,human PBMC,6 days,EC50,5 µM
O=[N+]([O-])c1cccc(-c2nc3c4cc(I)ccc4c4ccccc4c3[nH]2)c1,inhibitor,human PBMC,7 days,IC50,14.2 µM
CC(C)(C)NC(=O)[C@@H]1C[C@@H]2CCCC[C@@H]2CN1C[C@@H](O)[C@H](Cc1ccccc1)NC(=O)[C@H](CC(N)=O)NC(=O)c1ccc2ccccc2n1,inhibitor,T-lymphoid,,IC50,0.021 µM
O=c1cc(-c2ccccc2)oc2cc(O)cc(O)c12,inhibitor,human PBMC,6 days,EC50,9.2 µM
O=C(O)c1cc(O)c(O)c(O)c1,inhibitor,CEM-GFP,8 days,IC50,0.19 µg/mL
COc1cc(F)ccc1-c1ncnc(Nc2cccc(C[S@](C)(=N)=O)c2)n1,inhibitor,human PBMC,6 days,EC50,3.4 µM
C[C@@H](O[C@H]1OCCN(Cc2n[nH]c(=O)[nH]2)[C@H]1c1ccc(F)cc1)c1cc(C(F)(F)F)cc(C(F)(F)F)c1,"inhibitor, ELISA","human PBMC, BAL",,IC50,6.4 µM
Cc1cn([C@H]2C[C@H](N=[N+]=[N-])[C@@H](CO)O2)c(=O)[nH]c1=O,"inhibitor, luciferase",TZM-bl,48 h,IC50,0.043 µg/mL
COC(=O)c1cccc(Cn2ccc3ccc(-c4ccc5ccn(Cc6cccc(C(=O)O)c6)c5c4)cc32)c1,inhibitor,"MAGI, BAL",,IC90,38.4 µM
Cc1nc(C(CN)NC(=O)C(=O)Nc2ccc3c(c2)OCO3)sc1CO (stereo not drawn),ELISA,MT2,,IC50,> 79 µM
CC(C)C[C@H](NC(=O)[C@@H](NC(=O)[C@@H]1CCCN1C(=O)[C@@H](NC(=O)[C@H](CO)NC(=O)[C@@H](NC(=O)[C@H](CCC(N)=O)NC(=O)[C@@H]1CCCN1C(=O)[C@@H](NC(=O)[C@H](CCCCN)NC(=O)[C@H](CCCCN)NC(=O)[C@@H](NC(=O)[C@H](Cc1ccc(O)cc1)NC(=O)[C@H](CCCNC(=N)N)NC(=O)[C@@H](NC(=O)[C@@H](N)CC(C)C)C(C)C)[C@@H](C)O)C(C)C)C(C)C)[C@@H](C)O)[C@@H](C)O)C(=O)O,inhibitor,TZM-bl,,IC50,> 10 µM
O=c1oc2c(O)c(O)cc3c(=O)oc4c(O)c(O)cc1c4c23,inhibitor,CEM-GFP,8 days,IC50,73 µg/mL
